Experiments:
Format in all cases: functional
SK-MEL-2 = assay: Cytotoxicity against human SK-MEL-2 cells assessed as cell viability at 10 uM after 24 hrs by MTT assay relative to control; conditions: SK-MEL-2, 24 h, read-out: Activity
How it was run: (§1)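 Adherent lines in DMEM plus 10% FBS and penicillin-streptomycin, 37 °C, 5% CO2, lifted with Accutase. Seeded at 500–10,000 cells/well and rested 15 h. Compounds from 10 mM DMSO stocks dosed at 10 µM final, 1% DMSO final, n = 5, for 24 h. Medium then swapped for 1 mg/ml MTT in phenol-red-free medium for 3 h at 37 °C. Formazan dissolved in DMSO, OD read at 550 nm. Viability normalised to 1% DMSO vehicle control.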

HCT-116 [1] = assay: Cytotoxicity against human HCT116 cells assessed as cell viability at 10 uM after 24 hrs by MTT assay relative to control; conditions: HCT-116, 24 h, read-out: Activity; how it was run: as §1
JeKo-1 [2] = assay: Cytotoxicity against human JeKo1 cells assessed as cell viability at 2 uM after 24 hrs by MTT assay relative to control; conditions: JeKo-1, 24 h, read-out: Activity
How it was run: (§2)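 Suspension lines grown in α-MEM plus 10% FBS and penicillin-streptomycin, 37 °C, 5% CO2. Seeded at 30,000 cells/well in phenol-red-free α-MEM and rested 15 h. Exposed to 10 µM, or 2 µM in the lower-dose repeat, at 1% DMSO final for 24 h. 5 mg/ml MTT added directly for 3 h at 37 °C. Plates spun, formazan dissolved in DMSO, OD read at 550 nm. Viability relative to vehicle.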

A549 = assay: Cytotoxicity against human A549 cells assessed as cell viability at 10 uM after 24 hrs by MTT assay relative to control; conditions: A549, 24 h, read-out: Activity; how it was run: as §1
HeLa [3] = assay: Cytotoxicity against human HeLa cells assessed as cell viability at 10 uM after 24 hrs by MTT assay relative to control; conditions: read-out: Activity; how it was run: as §1
MDA-MB-231 [4] = assay: Cytotoxicity against human MDA-MB-231 cells assessed as cell viability at 10 uM after 24 hrs by MTT assay relative to control; conditions: MDA-MB-231, 24 h, read-out: Activity; how it was run: as §1
PC-3 [5] = assay: Cytotoxicity against human PC3 cells assessed as cell viability at 10 uM after 24 hrs by MTT assay relative to control; conditions: PC-3, 24 h, read-out: Activity; how it was run: as §1
JeKo-1 [6] = assay: Cytotoxicity against human JeKo1 cells assessed as cell viability at 10 uM after 24 hrs by MTT assay relative to control; conditions: JeKo-1, 24 h, read-out: Activity; how it was run: as §2
SK-N-MC [7] = assay: Cytotoxicity against human SK-N-MC cells assessed as cell viability at 10 uM after 24 hrs by MTT assay relative to control; conditions: read-out: Activity; how it was run: as §1
Jurkat [8] = assay: Cytotoxicity against human Jurkat cells assessed as cell viability at 10 uM after 24 hrs by MTT assay relative to control; conditions: read-out: Activity; how it was run: as §2
SJSA-1 [9] = assay: Cytotoxicity against human SJSA1 cells assessed as cell viability at 10 uM after 24 hrs by MTT assay relative to control; conditions: SJSA-1, 24 h, read-out: Activity; how it was run: as §1
Jurkat [10] = assay: Cytotoxicity against human Jurkat cells assessed as cell viability at 2 uM after 24 hrs by MTT assay relative to control; conditions: read-out: Activity; how it was run: as §2
HCT-116 [11] = assay: Cytotoxicity against human HCT116 cells assessed as cell viability after 24 hrs by MTT assay; conditions: HCT-116, 24 h, read-out: LC50 (the source's name)
How it was run: (§3)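 Adherent cells grown in DMEM with 10% FBS and penicillin-streptomycin, dissociated with Accutase, seeded at 500–10,000 cells/well and held 15 h before treatment. Compounds diluted from 10 mM DMSO stocks, final 1% DMSO, for 24 h at 37 °C, 5% CO2. Medium replaced with 1 mg/ml MTT for 3 h, formazan dissolved in DMSO, OD 550 nm. LC50 from dose-response curves normalized to 1% DMSO vehicle.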

JeKo-1 [12] = assay: Cytotoxicity against human JeKo1 cells assessed as cell viability after 24 hrs by MTT assay; conditions: JeKo-1, 24 h, read-out: LC50 (the source's name)
How it was run: (§4)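 Suspension cells grown in α-MEM with 10% FBS and penicillin-streptomycin, seeded at 30,000 cells/well in phenol red-free medium and held 15 h before treatment. Compounds diluted from 10 mM DMSO stocks, final 1% DMSO, for 24 h. MTT (5 mg/ml stock) added directly for 3 h at 37 °C, then centrifugation, DMSO solubilization, OD 550 nm. LC50 from dose-response curves normalized to vehicle.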

Jurkat [13] = assay: Cytotoxicity against human Jurkat cells assessed as cell viability after 24 hrs by MTT assay; conditions: read-out: LC50 (the source's name); how it was run: as §4
MDA-MB-231 [14] = assay: Cytotoxicity against human MDA-MB-231 cells assessed as cell viability after 24 hrs by MTT assay; conditions: MDA-MB-231, 24 h, read-out: LC50 (the source's name); how it was run: as §3
PC-3 [15] = assay: Cytotoxicity against human PC3 cells assessed as cell viability after 24 hrs by MTT assay; conditions: PC-3, 24 h, read-out: LC50 (the source's name); how it was run: as §3
HeLa [16] = assay: Cytotoxicity against human HeLa cells assessed as cell viability after 24 hrs by MTT assay; conditions: read-out: LC50 (the source's name); how it was run: as §3
SK-N-MC [17] = assay: Cytotoxicity against human SK-N-MC cells assessed as cell viability after 24 hrs by MTT assay; conditions: read-out: LC50 (the source's name); how it was run: as §3
SJSA-1 [18] = assay: Cytotoxicity against human SJSA1 cells assessed as cell viability after 24 hrs by MTT assay; conditions: SJSA-1, 24 h, read-out: LC50 (the source's name); how it was run: as §3

| SMILES | viability at 10 µM (SK-MEL-2) | viability at 10 µM (HCT-116 [1]) | viability at 2 µM (JeKo-1 [2]) | viability at 10 µM (A549) | viability at 10 µM (HeLa [3]) | viability at 10 µM (MDA-MB-231 [4]) | viability at 10 µM (PC-3 [5]) | viability at 10 µM (JeKo-1 [6]) | viability at 10 µM (SK-N-MC [7]) | viability at 10 µM (Jurkat [8]) | viability at 10 µM (SJSA-1 [9]) | viability at 2 µM (Jurkat [10]) | CC50 (HCT-116 [11]) | CC50 (JeKo-1 [12]) | CC50 (Jurkat [13]) | CC50 (MDA-MB-231 [14]) | CC50 (PC-3 [15]) | CC50 (HeLa [16]) | CC50 (SK-N-MC [17]) | CC50 (SJSA-1 [18]) |
| --- | --- | --- | --- | --- | --- | --- | --- | --- | --- | --- | --- | --- | --- | --- | --- | --- | --- | --- | --- | --- |
| C=C1C(=O)O[C@@H]2[C@H]3O[C@]3(C)CC/C=C(/COC(=O)Nc3ccccc3)CC[C@@H]12 | 80.5% | 45.9% | 100% | 60.3% | 74.2% | 97.1% | 85.3% | 16.6% | 102% | 0% | 100% | 89.2% |  |  |  |  |  |  |  |  |
| C=C1C(=O)O[C@@H]2[C@H]3O[C@]3(C)CC/C=C(/COC(=O)Nc3cccc4ccccc34)CC[C@@H]12 | 73.6% | 100% | 102% | 84.5% | 75% | 100% | 81.9% | 16.8% | 104% | 89% | 98.3% | 96% |  |  |  |  |  |  |  |  |
| C=C1C(=O)O[C@@H]2[C@H]3O[C@]3(C)CC/C=C(/C)[C@@H](OC(=O)c3cc(-c4ccc(Cl)cc4)on3)C[C@@H]12 | 85.8% | 14.2% | 96.9% | 98.4% | 63.5% | 84.7% | 71.7% | -2.7% | 70.7% | 0% | 92.7% | 95.7% | 8.3 µM |  |  |  |  |  |  |  |
| C=C1C(=O)O[C@@H]2[C@H]3O[C@]3(C)CC/C=C(/COC(=O)c3coc(-c4ccc(Br)cc4)c3)CC[C@@H]12 | 78.8% | 11.8% | 100% | 74.8% | 57.6% | 91% | 65.9% | 7.4% | 66.1% | 0% | 47.7% | 89% | 11.8 µM |  |  |  |  |  |  |  |
| C=C1C(=O)O[C@@H]2[C@H]3O[C@]3(C)CC/C=C(/C)[C@@H](OC(=O)Nc3cccc4ccccc34)C[C@@H]12 | 98.7% | 100% | 97.6% | 95.8% | 88.8% | 100% | 83.4% | 75.7% | 96.8% | 84% | 100% | 93.3% |  |  |  |  |  |  |  |  |
| C=C1C(=O)O[C@@H]2[C@H]3O[C@]3(C)CC/C=C(/C)[C@@H](OC(=O)Nc3ccccc3)C[C@@H]12 | 69.4% | 55.3% | 92.2% | 84.5% | 69% | 100% | 88.4% | 2.6% | 91.9% | 2.9% | 96.6% | 89.8% |  |  |  |  |  |  |  |  |
| C=C1C(=O)O[C@@H]2[C@H]3O[C@]3(C)CC/C=C(/C)[C@@H](OC(=O)Nc3cc(C(F)(F)F)cc(C(F)(F)F)c3)C[C@@H]12 | 57% | 10.8% | 76.4% | 54.3% | 20.2% | 16.7% | 38.7% | -1% | 18.5% | 0% | 68.2% | 68.9% | 7.9 µM | 3.5 µM | 2.8 µM | 7.2 µM |  |  |  |  |
| C=C1C(=O)O[C@@H]2[C@H]3O[C@]3(C)CC/C=C(/COC(=O)Nc3ccc([N+](=O)[O-])cc3)CC[C@@H]12 | 40.4% | 1.6% | 80% | 60% | 5.4% | 41.3% | 17.7% | -0.1% | 23.3% | 0% | 44.5% | 79% | 7.8 µM |  |  |  | 5.7 µM | 1.7 µM |  |  |
| C=C1C(=O)O[C@@H]2[C@H]3O[C@]3(C)CC/C=C(/COC(=O)c3ccc(C(F)(F)F)cc3C(F)(F)F)CC[C@@H]12 | 62% | 15.1% | 80.9% | 45.1% | 11.3% | 20.7% | 4% | -2.2% | 18.7% | 0% | 17.8% | 89% | 8.2 µM |  |  |  | 6.7 µM | 2.9 µM | 5.6 µM | 7.7 µM |
| C=C1C(=O)O[C@@H]2[C@H]3O[C@]3(C)CC/C=C(/COC(=O)Nc3ccc(F)cc3F)CC[C@@H]12 | 84.5% | 33.2% | 78.3% | 70.6% | 89.7% | 88.5% | 89.8% | -2.1% | 95.6% | 0% | 100% | 86.2% |  | 6.7 µM |  |  |  |  |  |  |
| C=C1C(=O)O[C@@H]2[C@H]3O[C@]3(C)CC/C=C(/C)[C@@H](OC(=O)c3ccc(C(F)(F)F)cc3C(F)(F)F)C[C@@H]12 | 61.4% | 20.8% | 105% | 33.7% | 10.7% | 19.2% | 6.4% | 5.7% | 11.5% | 0% | 26.5% | 83.2% |  |  |  | 5.7 µM | 5.3 µM | 2.1 µM | 5.7 µM |  |
| C=C1C(=O)O[C@@H]2[C@H]3O[C@]3(C)CC/C=C(/C)[C@@H](OC(=O)Nc3ccc([N+](=O)[O-])cc3)C[C@@H]12 | 75.2% | 38% | 84.1% | 83.3% | 78% | 98.6% | 94.1% | 0% | 92.4% | 0.2% | 100% | 78.9% |  |  |  |  |  |  |  |  |
| C=C1C(=O)O[C@@H]2[C@H]3O[C@]3(C)CC/C=C(/C)[C@@H](OC(=O)Nc3ccc(F)cc3F)C[C@@H]12 | 85.8% | 17.6% | 80.4% | 68.9% | 76.3% | 96.4% | 82.8% | -2.6% | 91.3% | 0% | 100% | 85.8% | 11.8 µM |  |  |  |  |  |  |  |

From ChEMBL document CHEMBL4219033, “Anticancer activity profiling of parthenolide analogs generated via P450-mediated chemoenzymatic synthesis” (2018)
